Columns and labels:
[1] = target: T1, Somatostatin receptor type 2 (Homo sapiens, UniProt P30874); assay: Agonist activity at human SST2 expressed in CHO cells assessed as inhibition of forskolin-stimulated cAMP release after 40 mins by luminescence assay; format: functional, cell-based
[2] = target: T1, Somatostatin receptor type 2; assay: Displacement of I125-somatostatin-14 from human SST2 expressed in CHO cells after 3 hrs by scintillation counting; format: cell-based
Homo sapiens [3] = species: Homo sapiens; assay: Selectivity for human SST2 over human SST5
Method in brief: (§1)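 Human sst1, sst2, sst3, sst4 or sst5 stably expressed in CHO cells; membrane displacement of 0.1 nM 125I-somatostatin-14 by compound 0-10000 nM, 30 min tracer preincubation then 3 h at room temperature, filtration and scintillation counting; selectivity taken from the binding values across subtypes.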

Homo sapiens [4] = species: Homo sapiens; assay: Selectivity for human SST2 over human SST1; method in brief: as §1
[5] = Half life in dog at 2 mg/kg, iv and 10 mg/kg, po; format: ADME, organism-based, Canis lupus familiaris; details: in vivo
Homo sapiens [6] = species: Homo sapiens; assay: Selectivity for human SST2 over human SST3; method in brief: as §1
[7] = Plasma clearance in dog at 2 mg/kg, iv and 10 mg/kg, po; format: ADME, organism-based, Canis lupus familiaris
[8] = Volume of distribution at steady state in dog at 2 mg/kg, iv and 10 mg/kg, po; format: ADME, organism-based, Canis lupus familiaris; details: in vivo, read-out: Vdss
[9] = target: T2, Gonadotropin-releasing hormone receptor (Homo sapiens, UniProt P30968); assay: Antagonist activity at GnRH receptor by GnRH; format: functional
T2 sequence (P30968 whole entry): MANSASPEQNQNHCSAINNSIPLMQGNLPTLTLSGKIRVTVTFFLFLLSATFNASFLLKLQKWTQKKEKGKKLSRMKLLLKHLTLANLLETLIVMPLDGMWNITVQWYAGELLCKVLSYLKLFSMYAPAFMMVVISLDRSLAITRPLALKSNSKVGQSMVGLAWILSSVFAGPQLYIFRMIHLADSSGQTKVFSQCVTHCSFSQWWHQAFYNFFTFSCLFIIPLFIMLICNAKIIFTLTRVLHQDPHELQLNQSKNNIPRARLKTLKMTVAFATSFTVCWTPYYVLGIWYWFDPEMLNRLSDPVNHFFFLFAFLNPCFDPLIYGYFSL

[10] = Volume of distribution at steady state in rat at 2 mg/kg, iv and 10 mg/kg, po; format: ADME, organism-based; details: in vivo, read-out: Vdss
[11] = Half life in rat at 2 mg/kg, iv and 10 mg/kg, po; format: ADME, organism-based; details: in vivo
[12] = Oral bioavailability in rat at 2 mg/kg, iv and 10 mg/kg, po iv; format: ADME, organism-based; details: in vivo
[13] = Plasma clearance in rat at 2 mg/kg, iv and 10 mg/kg, po; format: ADME, organism-based
[14] = Aqueous solubility of the compound; format: physicochemical; details: buffer
Rattus norvegicus [15] = assay: Inhibition of secretagogue-induced growth hormone release in Wistar rat assessed as reduction in plasma growth hormone area under the curve at 2 mg/kg, iv treated 50 mins before secretagogue challenge measured after every 5 to 15 mins; format: functional; set-up: scale not given: the % may be the effect or the level left
Method in brief: (§2)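 Female Wistar rats (200-250 g) with jugular and carotid cannulas, pentobarbital-anesthetized (50 mg/kg ip); vehicle or compound given iv via jugular cannula, GH secretagogue (10 μg/kg iv) 50 min later.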

[16] = Half life in dog at 0.125 mg/kg, iv; format: ADME, organism-based, Canis lupus familiaris; set-up: dose 0.125 mg/kg, route intravenous; details: in vivo
Method in brief: (§3)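 Dog PK after 0.125 mg/kg iv; plasma clearance (mL/min/kg), half-life (h) and steady-state volume of distribution (L/kg).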

Rattus norvegicus [17] = assay: Inhibition of secretagogue-induced growth hormone release in iv dosed Wistar rat plasma after 50 mins before secretagogue challenge measured after every 5 to 15 mins; format: functional, organism-based; method in brief: as §2
Rattus norvegicus [18] = assay: Antiangiogenic activity against laser-induced choroidal neovascularization rat model assessed as reduction in neovascular lesion area at 5 ug, intraocular administered once every 4 days; format: functional; set-up: scale not given: the % may be the effect or the level left
Method in brief: (§4)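 Laser-induced choroidal neovascularization in male Brown Norway rats (175-225 g). After lasering and topical 0.5% proparacaine, 5 μL vehicle (5% ethanol in PBS) or compound injected intravitreally 3 mm posterior to iris on days 0, 4 and 8; neovascular lesion area measured.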

[19] = Oral bioavailability in rat at 2 mg/kg, iv and 5 mg/kg, po; format: ADME, organism-based; details: in vivo
[20] = Plasma clearance in dog at 0.125 mg/kg, iv; format: ADME, organism-based, Canis lupus familiaris; set-up: dose 0.125 mg/kg, route intravenous; method in brief: as §3
Rattus norvegicus [21] = assay: Antiangiogenic activity against laser-induced choroidal neovascularization rat model assessed as reduction in neovascular lesion area, intraocular administered once every 4 days; format: functional, organism-based; details: Eye; method in brief: as §4
[22] = Half life in rat at 2 mg/kg, iv and 5 mg/kg, po; format: ADME, organism-based; details: in vivo
[23] = Volume of distribution at steady state in rat at 2 mg/kg, iv and 5 mg/kg, po; format: ADME, organism-based; details: in vivo, read-out: Vdss
[24] = Plasma clearance in rat at 2 mg/kg, iv and 5 mg/kg, po; format: ADME, organism-based
Rattus norvegicus [25] = assay: Inhibition of secretagogue-induced growth hormone release in Wistar rat assessed as reduction in plasma growth hormone area under the curve at 0.2 mg/kg, iv treated 50 mins before secretagogue challenge measured after every 5 to 15 mins; format: functional; set-up: scale not given: the % may be the effect or the level left; method in brief: as §2
[26] = Volume of distribution at steady state in dog at 0.125 mg/kg, iv; format: ADME, organism-based, Canis lupus familiaris; set-up: dose 0.125 mg/kg, route intravenous; details: in vivo, read-out: Vdss; method in brief: as §3
Rattus norvegicus [27] = assay: Antiangiogenic activity against laser-induced choroidal neovascularization rat model assessed as reduction in neovascular lesion area at 15 ug, intraocular administered once every 4 days; format: functional; set-up: scale not given: the % may be the effect or the level left; method in brief: as §4

T1 sequence (P30874 whole entry): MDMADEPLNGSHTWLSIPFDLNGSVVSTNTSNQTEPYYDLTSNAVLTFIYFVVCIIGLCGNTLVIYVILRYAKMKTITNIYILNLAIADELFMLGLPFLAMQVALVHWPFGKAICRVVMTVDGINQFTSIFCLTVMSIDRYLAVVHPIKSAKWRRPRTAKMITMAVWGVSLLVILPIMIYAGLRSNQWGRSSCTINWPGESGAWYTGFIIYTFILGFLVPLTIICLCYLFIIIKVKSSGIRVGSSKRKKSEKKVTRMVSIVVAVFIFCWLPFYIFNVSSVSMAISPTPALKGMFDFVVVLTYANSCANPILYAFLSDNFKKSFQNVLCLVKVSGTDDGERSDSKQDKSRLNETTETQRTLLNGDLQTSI

| IC50 [1] | Ki [2] | Compound | also measured |
| --- | --- | --- | --- |
| 11 nM | 0.13 nM | Cc1cc(C)cc(-c2cnc3cc(Cl)c(-c4ccc(Cl)nc4)cc3c2OCC[C@H]2CCCCN2)c1 |  |
| 1.1 nM | 0.037 nM | Cc1cc(C)cc(-c2cnc3cc(Cl)c(-c4cccc(O)c4)cc3c2OCC[C@H]2CCCCN2)c1 |  |
| 34 nM | 0.6 nM | Cc1cc(C)cc(-c2cnc3cc(Cl)c(-c4ccc(N)nc4)cc3c2OCC[C@H]2CCCCN2)c1 |  |
| 0.39 nM | 0.038 nM | Cc1cc(C)cc(-c2cnc3cc(Cl)c(-c4cccc(C(N)=O)c4)cc3c2OCC[C@H]2CCCCN2)c1 |  |
| 4.7 nM | 0.12 nM | Cc1cc(C)cc(-c2cnc3cc(Cl)c(-c4ccc(F)nc4)cc3c2OCC[C@H]2CCCCN2)c1 |  |
| 8.3 nM | 0.13 nM | Cc1cc(C)cc(-c2cnc3cc(Cl)c(-c4cccnc4)cc3c2OCC[C@H]2CCCCN2)c1 |  |
| 0.29 nM | 0.27 nM | Cc1cc(C)cc(-c2cnc3cc(Cl)c(-c4ccc(=O)[nH]c4)cc3c2OCC[C@H]2CCCCN2)c1 | fold change (FC) (Homo sapiens [3]): > 1000; fold change (FC) (Homo sapiens [4]): > 1000; half-life [5]: 0.55 h; fold change (FC) (Homo sapiens [6]): > 1000; clearance [7]: 5 mL/min/kg; Vd [8]: 0.094 L/kg |
| 0.38 nM | 0.08 nM | Cc1cc(C)cc(-c2cnc3cc(Cl)c(-c4ccc(O)cc4)cc3c2OCC[C@H]2CCCCN2)c1 |  |
|  | 1400 nM | Cc1cc(C)cc(-c2c(OCCC3CCCCN3)c3cc(-c4ccncn4)c(Cl)cc3[nH]c2=O)c1 (configuration not stated) | IC50 [9]: 3.2 nM |
| 0.38 nM | 0.08 nM | Cc1cc(C)cc(-c2cnc3cc(Cl)c(-c4cccc(C(N)=O)c4)cc3c2OCCCN)c1 |  |
| 8.3 nM | 0.13 nM | Cn1cc(-c2cc3c(OCC[C@H]4CCCCN4)c(-c4cccc(CO)c4)cnc3cc2Cl)cn1 |  |
|  |  | Cc1cc(C)cc(-c2cnc3cc(Cl)c(-c4cnn(C)c4)cc3c2OCC[C@H]2CCCCN2)c1 | fold change (FC) (Homo sapiens [3]): > 1000; fold change (FC) (Homo sapiens [4]): > 1000; Vd [10]: 3.1 L/kg; half-life [11]: 3.7 h; fold change (FC) (Homo sapiens [6]): > 1000; bioavailability [12]: 27%; clearance [13]: 14 mL/min/kg |
| 11 nM | 0.13 nM | OCc1cccc(-c2ccc3ncc(-c4cccc(CO)c4)c(OCC[C@H]4CCCCN4)c3c2)c1 |  |
|  | 20 nM | Cc1cc(C)cc(-c2cnc3cc(Cl)c(C(=O)Nc4ccncn4)cc3c2OCC[C@H]2CCCCN2)c1 | IC50 [9]: 2440 nM |
| 4.8 nM | 0.025 nM | Cc1cc(C)cc(-c2cnc3cc(Cl)c(-c4cccc(O)c4)cc3c2OCCCN)c1 | solubility [14]: Insoluble; Activity (Rattus norvegicus [15]): 91%; half-life [16]: 11 h; inhibition (Rattus norvegicus [17]): Dose-dependent effect; Activity (Rattus norvegicus [18]): 35%; bioavailability [19]: 17%; clearance [20]: 7.1 mL/min/kg; Activity (Rattus norvegicus [21]): Dose-dependent effect; half-life [22]: 2.9 h; Vd [23]: 9.4 L/kg; clearance [24]: 52 mL/min/kg; Activity (Rattus norvegicus [25]): 38%; Vd [26]: 5.7 L/kg; Activity (Rattus norvegicus [27]): 53% |
| 50 nM | 0.65 nM | COc1ccc(-c2cc3c(OCC[C@H]4CCCCN4)c(-c4cc(C)cc(C)c4)cnc3cc2Cl)cn1 |  |
| 13 nM | 0.1 nM | Cc1cc(C)cc(-c2cnc3cc(Cl)c(-c4ccc(CO)cc4)cc3c2OCC[C@H]2CCCCN2)c1 |  |
| 20 nM | 0.11 nM | Cc1cc(C)cc(-c2cnc3cc(Cl)c(-c4ccncc4)cc3c2OCC[C@H]2CCCCN2)c1 |  |
|  | 1.5 nM | Cc1cc(C)cc(-c2c(OCC[C@H]3CCCCN3)c3cc(-c4ccc(F)cc4)c(Cl)cc3[nH]c2=O)c1 |  |

From ChEMBL document CHEMBL1764995, “Design, synthesis, and evaluation of novel 3,6-diaryl-4-aminoalkoxyquinolines as selective agonists of somatostatin receptor subtype 2” (J Med Chem, 2011)
